What was measured:
[1] = molecular target: Kappa-type opioid receptor (Mus musculus, UniProt P33534); assay: Inhibitory activity against Opioid receptor kappa 1 in electrically stimulated mouse vas deferens (MVD) preparation.
Method in brief: (§1)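 Electrically stimulated guinea pig longitudinal ileal muscle or mouse vas deferens preparations, run per earlier work. The read-out is inhibition of twitch, given as IC50 (nM), arithmetic mean ± SEM of at least three experiments.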

[2] = molecular target: T1, Kappa-type opioid receptor (Cavia porcellus, UniProt P41144); assay: Inhibitory activity against Opioid receptor kappa 1 in electrically stimulated guinea pig longitudinal ileal muscle (GPI) preparation.; method in brief: as §1
T1 sequence (P41144 whole entry): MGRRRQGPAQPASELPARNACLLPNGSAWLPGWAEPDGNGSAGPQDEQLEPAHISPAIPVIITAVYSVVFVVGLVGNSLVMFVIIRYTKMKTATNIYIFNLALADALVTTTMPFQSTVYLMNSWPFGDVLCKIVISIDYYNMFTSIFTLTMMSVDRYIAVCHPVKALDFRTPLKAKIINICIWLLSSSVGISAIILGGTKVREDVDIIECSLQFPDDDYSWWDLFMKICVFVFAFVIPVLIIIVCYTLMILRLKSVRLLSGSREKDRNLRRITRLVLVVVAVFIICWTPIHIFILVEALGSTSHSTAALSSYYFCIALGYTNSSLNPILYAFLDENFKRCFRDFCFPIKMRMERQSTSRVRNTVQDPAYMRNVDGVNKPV

Cavia porcellus [3] = organism: Cavia porcellus; assay: Percent recovery after treatment with 500 nM of NTX and removal of NTX by 40 washes with buffer using smooth guinea pig ileal muscle; format: functional; details: Muscle tissue
Method in brief: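 Agonist-treated guinea pig ileum was incubated with 500 nM naltrexone for 10 min. NTX was then removed by 40 washes with buffer, and recovery of electrically evoked twitch height was recorded as percent. n = 1.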

Cavia porcellus [4] = organism: Cavia porcellus; assay: Percent recovery of twitch height after 30-40 washes with buffer using smooth guinea pig ileal muscle; format: functional; details: Muscle tissue
Method in brief: (§2)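 After agonist treatment, the electrically stimulated guinea pig ileum or mouse vas deferens was washed 30-40 times with buffer alone. Percent recovery of twitch height was recorded, n = 1.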

Mus musculus = organism: Mus musculus; assay: Percent recovery of twitch height after 30-40 washes with buffer using mouse vas deferens preparation; format: functional; method in brief: as §2
Mu-type opioid receptor = Mu-type opioid receptor (Cavia porcellus, UniProt P97266); assay: Binding affinity towards Opioid receptor mu 1 in guinea pig brain
Sequence of Mu-type opioid receptor (P97266 whole entry): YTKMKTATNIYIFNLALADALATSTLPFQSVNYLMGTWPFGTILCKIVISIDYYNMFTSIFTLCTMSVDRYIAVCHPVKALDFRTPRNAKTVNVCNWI
Method in brief: (§3)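 Competition binding against radioligands in guinea pig brain membranes, modified from a published method. κ: 1 nM [³H]U69,593; µ: 2 nM [³H]DAMGO; δ1: 5 nM [³H]DPDPE; δ2: 2 nM [³H]DSLET. Ki values are geometric means of three experiments.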

[5] = molecular target: T1, Kappa-type opioid receptor; assay: Binding affinity towards Opioid receptor kappa 1 in guinea pig brain; method in brief: as §3

Sequence of Kappa-type opioid receptor (Mus musculus, UniProt P33534) (P33534 whole entry): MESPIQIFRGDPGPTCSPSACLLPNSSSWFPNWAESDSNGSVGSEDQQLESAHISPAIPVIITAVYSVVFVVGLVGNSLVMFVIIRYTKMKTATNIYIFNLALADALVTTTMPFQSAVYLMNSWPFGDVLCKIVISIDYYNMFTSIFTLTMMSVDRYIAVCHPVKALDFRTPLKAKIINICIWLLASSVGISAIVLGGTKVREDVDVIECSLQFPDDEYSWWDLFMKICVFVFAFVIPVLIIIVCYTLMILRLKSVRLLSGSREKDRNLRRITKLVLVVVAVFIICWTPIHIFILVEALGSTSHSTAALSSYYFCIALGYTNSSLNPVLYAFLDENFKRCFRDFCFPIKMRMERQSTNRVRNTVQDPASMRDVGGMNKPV

Structure (SMILES) | IC50 [1] [nM] | IC50 [2] [nM] | Recovery (Cavia porcellus [3]) [%] | Recovery (Cavia porcellus [4]) [%] | Recovery (Mus musculus) [%] | Ki (Mu-type opioid receptor) [nM] | Ki [5] [nM]
CN(C(=O)Cc1ccc(Cl)c(Cl)c1)C(CN1CCCC1)c1ccc(N/C(S)=N/c2ccc(-c3c4ccc(=O)cc-4oc4cc(O)ccc34)c(C(=O)O)c2)cc1 (centres undefined) | 12.6 | 5.2 |  |  |  |  | 
CN(C(=O)Cc1ccc(Cl)c(Cl)c1)C(CN1CCCC1)c1ccc(NC(=O)CNC(=O)C/N=C(S)\N=C2/C=CC(=C3c4ccc(O)cc4Oc4cc(O)ccc43)C(C(=O)O)=C2)cc1 (centres undefined) | 170 | 48 |  |  |  |  | 
CN(C(=O)Cc1ccc(Cl)c(Cl)c1)C(CN1CCCC1)c1ccc(NC(=O)CNC(=O)CNC(=O)CNC(=O)C/N=C(S)\N=C2/C=CC(=C3c4ccc(O)cc4Oc4cc(O)ccc43)C(C(=O)O)=C2)cc1 (centres undefined) | 421 | 166 |  |  |  |  | 
CN(C(=O)Cc1ccc(Cl)c(Cl)c1)[C@H](CN1CCCC1)c1cccc(NC(=S)Nc2ccc(-c3c4ccc(=O)cc-4oc4cc(O)ccc34)c(C(=O)O)c2)c1 | 1.2 | 0.37 |  |  |  |  | 
CN(C(=O)Cc1ccc(Cl)c(Cl)c1)[C@H](CN1CCCC1)c1cccc(NC(=O)C/N=C(S)/N=C2\C=CC(=C3c4ccc(O)cc4Oc4cc(O)ccc43)C(C(=O)O)=C2)c1 | 1.2 | 0.17 | 97 | 39 | 79 | 286 | 0.31
CN(C(=O)Cc1ccc(Cl)c(Cl)c1)[C@H](CN1CCCC1)c1cccc(N/C(S)=N/c2ccc(-c3c4ccc(=O)cc-4oc4cc(O)ccc34)c(C(=O)O)c2)c1 |  |  | 61 | 21 | 100 |  | 
CN(C(=O)Cc1ccc(Cl)c(Cl)c1)C(CN1CCCC1)c1ccc(NC(=O)C/N=C(S)/N=C2\C=CC(=C3c4ccc(O)cc4Oc4cc(O)ccc43)C(C(=O)O)=C2)cc1 (centres undefined) | 102 | 62 |  |  |  |  | 
CN(C(=O)Cc1ccc(Cl)c(Cl)c1)[C@H](CN1CCCC1)c1cccc(NC(=O)CNC(=O)C/N=C(S)/N=C2\C=CC(=C3c4ccc(O)cc4Oc4cc(O)ccc43)C(C(=O)O)=C2)c1 | 1.5 | 1.2 | 37 | 34 | 100 |  | 
CN(C(=O)Cc1ccc(Cl)c(Cl)c1)[C@H](CN1CCCC1)c1ccccc1 |  |  | 32 | 20 |  |  | 
CN(C(=O)Cc1ccc(Cl)c(Cl)c1)[C@H](CN1CCCC1)c1cccc(NC(=O)CNC(=O)CNC(=O)CNC(=O)C/N=C(S)/N=C2\C=CC(=C3c4ccc(O)cc4Oc4cc(O)ccc43)C(C(=O)O)=C2)c1 | 6.5 | 0.15 | 131 | 44 | 100 | 631 | 0.91

From ChEMBL document CHEMBL1129555, “Arylacetamide-derived fluorescent probes: synthesis, biological evaluation, and direct fluorescent labeling of kappa opioid receptors in mouse microglial cells” (J Med Chem, 1996)
